From the EternaBench riboswitch data

Tested on: MS2 coat protein
Experiment: apparent Kd, MS2 coat protein; higher = weaker binding; RNA-MaP array; FMN 200 µM where present
How it was run: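 In 100 mM Tris-HCl pH 7.5, 80 mM KCl, 4 mM MgCl2, BSA, DTT, yeast tRNA and Tween-20, SNAP-549-labelled MS2 coat protein was titrated from 0.7 or 1.5 nM, doubling to 3 µM, over designs transcribed by stalled E. coli RNA polymerase on Illumina sequencing-chip clusters. This was done first without ligand, then with ligand held constant. After green signal was normalised to red-channel RNA signal and control-cluster median Fmax, the apparent Kd was taken as the median of filtered per-cluster binding-curve fits.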

[1] = designed as: OFF switch for flavin mononucleotide, no ligand
[2] = ligand present: flavin mononucleotide, designed as: OFF switch for flavin mononucleotide
[3] = designed as: ON switch for flavin mononucleotide, no ligand
[4] = ligand present: flavin mononucleotide, designed as: ON switch for flavin mononucleotide

AGGUGUCCUGAGAAAUUUCUCGACAUGAGGAUCACCCAUGUAGAGGAUAUCGACGCUGUGCGGUUCGAGAAGGCUACACGAAUU
apparent Kd [1]: 0.0126 µM | apparent Kd [2]: 0.0943 µM

GUCAUCGCAUGAGGAUAUGGCACCGUUUCGGUGCCAGAAGGCAUGUCAAAUGACAUGAGGAUCACCCAUGUAGUUAAGAUGGCA
apparent Kd [3]: 0.229 µM | apparent Kd [4]: 0.017 µM

UAUAUAUAGGCAGGAUAUACAUGAAUAUAUAUAAUGUAGUAUGAUGUAACAUGAGGAUCACCCAUGUAGAAGGGCCAAUAUAUA
apparent Kd [1]: 0.0368 µM | apparent Kd [2]: 0.0952 µM

AAUAAGCUAGGAUAUACAUGAGGAUCACCCAUGUGAGGGCACGGCCGGCGCGUUUCCGGUAGAAGGAGUCAUAA
apparent Kd [1]: 0.0345 µM | apparent Kd [2]: 0.0252 µM

GUGCCUUGGUAGAAGGCCCAAUGCAAAGCAUAGGGAGGAUAUACAUAUAAUAAAUAAACAUGAGGAUCACCCAUGUGGCACAAA
apparent Kd [3]: 0.0108 µM | apparent Kd [4]: 0.0104 µM

AAAUUUAACGAAGGAUAUGCUGACAUGAGGAUCACCCAUGUGUGCCUUGUGUUGCUGAAACGGGAGCAGAAGGUCGUAUACAUA
apparent Kd [1]: 0.694 µM | apparent Kd [2]: 1.18 µM

UCCUUACUGGUCAGGAUAUACAUUCGCUACUCCUUGUAGAAGGGACAUGAGGAUCACCCAUGUACUUUACAUUC
apparent Kd [1]: 0.0174 µM | apparent Kd [2]: 0.0189 µM

GUGACGAUGUAAGGAUAUGCUGAGGAUAACUCAGCAGAAGGUACAUGAGGAUCACCCAUGUAACGUCACAAUAAUAAUAAUAAU
apparent Kd [1]: 0.0123 µM | apparent Kd [2]: 0.0229 µM

GUGGCUAGUGCAGGAUAUUAGUGCGUGUAGUAUUGAGAAGGGCACAUGAGGAUCACCCAUGUGAUCAAUCACUGUUAAGGUCGC
apparent Kd [1]: 0.0797 µM | apparent Kd [2]: 0.0765 µM

CUGAGCAAUGUAGGAUAUCGACUGGAUAACAGUCGAGAAGGACAUGAGGAUCACCCAUGUCAAUGAGUGAAUAAUAAAGCUCAG
apparent Kd [1]: 0.0204 µM | apparent Kd [2]: 0.118 µM

UUUUUACUUGCAGGAUAUGGAGACAUGAGGAUCACCCAUGUAUGAUAAGCUAAAUUAUGCUGUGGCCAGAAGGGUAUUGUUCUU
apparent Kd [3]: 0.072 µM | apparent Kd [4]: 0.0529 µM

UGAAAUCAUGUAGGAUAUGCAUGGCGAAGCUACGCAGAAGGACAUGAGGAUCACCCAUGUUCUAGCGUCUGAGUACAGAUGCAA
apparent Kd [1]: 0.0196 µM | apparent Kd [2]: 0.0649 µM

GCACUGGAUGUAGGAUAUCAGGACGAUAAGUCCUGAGAAGGACAUGAGGAUCACCCAUGUAAACUCAACCAGUGCUAUAAUAUA
apparent Kd [1]: 0.0152 µM | apparent Kd [2]: 0.0228 µM

UGUUGUAUUACAGGAUAUCUAUUGAUUUUAUUUAGAGAAGGGUAUUCACAUGAGGAUCACCCAUGUAUAUACGAGGAAGUUGUG
apparent Kd [3]: 0.0546 µM | apparent Kd [4]: 0.0627 µM

GCACGGCAUGUAGGAUAUCGAGCUCCGGGAGCUCGAGAAGGACAUGAGGAUCACCCAUGUGCUCACAGUGAGUGAGCGCUGUGC
apparent Kd [1]: 0.0239 µM | apparent Kd [2]: 0.0935 µM

AUCCUACAUGAGGAUCACCCAUGUAAGGAUAUGCGGCGACGAGAUUGUCUAUACGGCCGCAGAAGGUACCCGGG
apparent Kd [1]: 0.0161 µM | apparent Kd [2]: 0.0186 µM

AUACAUGAGGAUCACCCAUGUUACUGGGUCUAUAUAGAACGUAGAAGGAUGUAUUUACACAUAACAUAGGAUAUACUUUAUAGU
apparent Kd [1]: 0.0552 µM | apparent Kd [2]: 0.0419 µM

GUAGCAUACCGAGGAUAUUCAUAUAAUAAAUAAACAUGAGGAUCACCCAUGUGGCGAAAGCCUUGGGAGAAGGCGGAAUGCUAC
apparent Kd [3]: 0.647 µM | apparent Kd [4]: 0.0373 µM

GGUGUAUAUGAGAAGGCGAUCAUGAAACAUGAUCGAGGAUAUCAUGUAAACAUGAGGAUCACCCAUGUAUGGGAAUAAUGCACC
apparent Kd [3]: 0.12 µM | apparent Kd [4]: 0.0136 µM

UUUUUUGUUGUGAGGAUAUCGUAGUUAUUUUGUUACGAGAAGGCACAUGAGGAUCACCCAUGUUUUUUGAUGUU
apparent Kd [1]: 0.0238 µM | apparent Kd [2]: 0.0826 µM

GUACUGCCCACAGAUAACUUAGCCAGAAGGGUCUACAUGAGGAUCACCCAUGUGGUCCAAAGUGGACAGGAUAUGGAAACGGUU
apparent Kd [1]: 0.0684 µM | apparent Kd [2]: 0.0409 µM

AACAGGGAUUCAGGAUAUAUUAGCCGAGGCCGCGUAGAAGGGAAAUCCUGACAUGAGGAUCACCCAUGUCGACCCGCCUUCCAC
apparent Kd [3]: 0.0231 µM | apparent Kd [4]: 0.0229 µM

GGUUCACGAGGAUAUCGAUUUUAGUACAUGAGGAUCACCCAUGUUGUCCAGGUUUCGAUUCGAGAAGGCGUGAACC
apparent Kd [1]: 0.0228 µM | apparent Kd [2]: 0.0225 µM

AUCAUCUUGUCAGGAUAUGCGUGUCGACGAAAGUAGACAAUCUUGAUAACAUGAGGAUCACCCAUGUAGAAGGGACGAGAUGAU
apparent Kd [1]: 0.0216 µM | apparent Kd [2]: 0.0245 µM

GACUGACAUGAGGAUCACCCAUGUAUUCGAGCAUGAGGAUAUAUGACACGUCAUCGGCGGAUAGAAGGCAUGGUUG
apparent Kd [3]: 0.124 µM | apparent Kd [4]: 0.185 µM

UCUUUGUGAGGAUAUCAGUAGUAAAUAAAUAAAAUUACUACUGAGAAGGCACAUGAGGAUCACCCAUGUUCCUU
apparent Kd [1]: 0.0121 µM | apparent Kd [2]: 0.0244 µM

CCCGCCAUACAGAAGGGAAACAUGAGGAUCAGCCGCGACAUGAGGAUCACCCAUGUUUACCUAUUUCAGGAUAUGUACACUCCC
apparent Kd [3]: 0.47 µM | apparent Kd [4]: 0.225 µM

AGUGUCAUCGAGAAGGCCUCAACAUGAGGAUCACCCAUGUUGCAAAAUGGGAGGAUAUCGAAAAAACAGCUACGUUUCGUAGCA
apparent Kd [3]: 0.0226 µM | apparent Kd [4]: 0.00517 µM

UUGGACGUCGUAGGAUAUGUAGGAUAUUCCUACAUGAGGAUCACCCAUGUUGACAUGGAAGAUGGACAGAAGGACGAUGUCCAU
apparent Kd [3]: 0.983 µM | apparent Kd [4]: 0.0421 µM

GUAGCUAUCGGAGGAUAUUCAUAGCGGAAACGGACAUGAGGAUCACCCAUGUGGCUAAAGCCUUGGGAGAAGGCCGAUAGCUAC
apparent Kd [3]: 0.0258 µM | apparent Kd [4]: 0.00664 µM

UUUGCAUUCCGAGGAUAUUCAUAUAAUAAAUACACAUGAGGAUCACCCAUGUGGCGAUAGCCUAGGGAGAAGGCGGUUUGCUUU
apparent Kd [3]: 0.0223 µM | apparent Kd [4]: 0.024 µM

UUUAGUUUAGGAUAUGUAGACAUUAACAUGAGGAUCACCCAUGUAGAUCCUGAAUUGACUACAGAAGGAAGCAUUU
apparent Kd [1]: 0.248 µM | apparent Kd [2]: 0.446 µM

CCUGGAUCAUGAGGAUAUGGUACCUUAUUGGUACCAGAAGGCAUGUCUCUUGACAUGAGGAUCACCCAUGUAAUAAAUUCCAGG
apparent Kd [3]: 0.841 µM | apparent Kd [4]: 0.114 µM

UUUGUGUGAGGAUAUUAAUUGCAAGCGAAUAGGCUUGUGAUUGAGAAGGCACAUGAGGAUCACCCAUGUUCCUU
apparent Kd [1]: 0.0181 µM | apparent Kd [2]: 0.151 µM

UAAAAGACUAGCGAUCUAAAGAUCACAUGAGGAUCACCCAUGUAGGAUAUGAGCAGAAAAUCUGCUCAGAAGGACAUGCUAGUC
apparent Kd [1]: 0.00588 µM | apparent Kd [2]: 0.00918 µM

CAGCGAUAGCUGAACAAUCUAUCACAGGAUAUUCAUAAAACAUGAGGAUCACCCAUGUGAAAUUGGGAGAAGGGUGAUAGAUUG
apparent Kd [3]: 0.0108 µM | apparent Kd [4]: 0.00504 µM

ACAUGAGGAUCACCCAUGUUAUCUGGGACUUCAAUUAUUUCUAGAAGGCUGUUUACUUGUUAGUCAGAGGAUAUAGAAUUAAAU
apparent Kd [1]: 0.0312 µM | apparent Kd [2]: 0.0323 µM

AAUUAUUUUUGAGGAUAUCGUGGUGAAACACCACGAGAAGGCAAGAUACACAUGAGGAUCACCCAUGUGAGCCUGAUGCUUAUG
apparent Kd [1]: 0.0169 µM | apparent Kd [2]: 0.0214 µM

ACUUGUAAGCAGAAGGCAGUCAUUAUAUUCGUCAUGUAGACAUGAGGAUCACCCAUGUAUAGUACUGAGGAUAUGCAUCGAUAG
apparent Kd [1]: 0.00784 µM | apparent Kd [2]: 0.0129 µM

UGUGUGUGGGCAGGAUAUGCAUGAAUAUGUAUGAUGUAGUGUGAUGUAACAUGAGGAUCACCCAUGUAGAAGGGCCGGUGUGUG
apparent Kd [1]: 0.0993 µM | apparent Kd [2]: 0.116 µM

GUUAUGUUAGGAUAUGCUUAUGGUGGGUGCUCAGAUAUGAUGCAGAAGGGACAUGAGGAUCACCCAUGUACUGU
apparent Kd [1]: 0.484 µM | apparent Kd [2]: 0.31 µM

CUGAUGUUAGGAUAUCAGGCUGCGCGCGAAGGCGGACGGCAUGAGAAGGAACAUGAGGAUCACCCAUGUGACGA
apparent Kd [1]: 0.0326 µM | apparent Kd [2]: 0.103 µM

UUCGUGCAGCUUAGCUGUACGCGUACAUGAGGAUCACCCAUGUAGGAUAUGGUAGGCAAAGCUUACUAGAAGGAUAUAGUGAUC
apparent Kd [1]: 0.129 µM | apparent Kd [2]: 0.144 µM

AAAACAUGAGGAUCACCCAUGUAAAGAACGGUUAAUAGAUGUGAGGAUAUACUAGAAUUUAGGUAGUAGAAGGCACUGGGUACA
apparent Kd [3]: 0.0217 µM | apparent Kd [4]: 0.0234 µM

GUAUAUAUUACAUGAGGAUCACCCAUGUCAGAACGGGUAAUCAGAAGGUAGUAUUAGAGAAAGAUUAAGGAUAUGAUUAUAUAC
apparent Kd [3]: 0.231 µM | apparent Kd [4]: 0.0811 µM

UUUUUUGUUGUGAGGAUAUCGUUUUUGUUUUGGAUCGAGAAGGCACAUGAGGAUCACCCAUGUUUGUUGUGGUU
apparent Kd [1]: 0.0888 µM | apparent Kd [2]: 0.159 µM

GGUGCGUAUGUGAGGAUAUGCUGGUCCUUGGAUCGGCAGAAGGCACAUGAGGAUCACCCAUGUGGUGUCGUACA
apparent Kd [1]: 0.411 µM | apparent Kd [2]: 0.0347 µM

GGUUGGCGAGGAUAUACAUGAGGAUCACCCAUGUGGUCCUGUGGCUGGUCUAACCUUUGUAGAAGGCGCGGGUC
apparent Kd [1]: 0.225 µM | apparent Kd [2]: 0.186 µM

UCGCUGCGAGGAUAUACGUUUGCGCGUUUUCGUUUGCGCGUACAUGAGGAUCACCCAUGUAGAAGGCGCGCGGC
apparent Kd [1]: 0.0143 µM | apparent Kd [2]: 0.0148 µM

AAAAGACAUGAGGAUCACCCAUGUUAAGACGUGGGAGGAUAUGUAUGGAAAACAUGCUGUACAGAAGGCCCGUGUC
apparent Kd [3]: 0.0538 µM | apparent Kd [4]: 0.0197 µM

GGGUAUAUCGGAGGAUAUCAUGUAAAUACAUGAGGAUCACCCAUGUCGAUGGAGACAUCGGAGAUUGAGAAGGCCGAUGUACCG
apparent Kd [3]: 0.163 µM | apparent Kd [4]: 0.00934 µM

AUAGCAUACCGAGGAUAUUCAUAUAAUAAAUAAACAUGAGGAUCACCCAUGUGGCGAAAGCCUAGGGAGAAGGCGGAAUGCUAA
apparent Kd [3]: 0.218 µM | apparent Kd [4]: 0.0233 µM

UUCCUCACUUCUUUGACUCACAUGAGGAUCACCCAUGUAAUAUAGGAUAUGCAUUUUAUUUCUUUGCAGAAGGAUAUUAGUUUU
apparent Kd [1]: 0.0448 µM | apparent Kd [2]: 0.141 µM

CACGUCAGGAAACGGAGCGGCCAACAUGAGGAUCACCCAUGUGAGGAUAUGCCUACUAAAAGUAGGCAGAAGGCACAAUUGGCA
apparent Kd [1]: 0.0367 µM | apparent Kd [2]: 0.0949 µM

GGGUACAUCGGAGGAUAUCAUGUAAAUACAUGAGGAUCACCCAUGUCGAUGGAGACAUCGGAGAAUGAGAAGGCCGAUGUACCG
apparent Kd [3]: 0.0176 µM | apparent Kd [4]: 0.00534 µM
